Reference: ChEMBL document CHEMBL2401649, “Cyclic enkephalins with a diversely substituted guanidine bridge or a thiourea bridge: synthesis, biological and structural evaluations” (J Med Chem, 2013)

Tests used:
[1] = target: T1, Mu-type opioid receptor (Rattus norvegicus, UniProt P33535); assay: Agonist activity at mu opioid receptor in rat brain membranes assessed as stimulation of [35S]GTPgammaS binding after 60 mins in presence of GDP; type: functional, cell membranes
[2] = target: Kappa-type opioid receptor (Cavia porcellus, UniProt P41144); assay: Displacement of [3H]-U69,593 from kappa opioid receptor in guinea pig brain membranes after 2 hrs by liquid scintillation counting analysis; type: cell membranes, Membrane
Kappa-type opioid receptor, sequence (P41144 whole entry): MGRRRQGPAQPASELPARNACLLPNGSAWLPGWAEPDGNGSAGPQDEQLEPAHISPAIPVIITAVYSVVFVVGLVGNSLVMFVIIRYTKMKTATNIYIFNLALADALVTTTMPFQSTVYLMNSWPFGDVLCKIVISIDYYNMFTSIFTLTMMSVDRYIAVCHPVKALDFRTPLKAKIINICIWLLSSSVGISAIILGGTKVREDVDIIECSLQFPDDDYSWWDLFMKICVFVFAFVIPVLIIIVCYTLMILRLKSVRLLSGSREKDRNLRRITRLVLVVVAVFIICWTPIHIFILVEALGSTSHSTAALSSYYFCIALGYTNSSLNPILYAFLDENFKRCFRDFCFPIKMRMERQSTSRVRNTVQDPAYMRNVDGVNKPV
Summary of the method: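 Guinea pig brain membranes incubated 2 h at 0 °C with 0.80 nM [3H]U69,593 plus competitor. IC50 taken from log-dose displacement curves.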

[3] = target: Delta-type opioid receptor (Rattus norvegicus, UniProt P33533); assay: Displacement of [3H]-DIDI from delta opioid receptor in Wistar rat brain membranes after 45 mins by liquid scintillation counting analysis; type: cell membranes, Membrane
Delta-type opioid receptor, sequence (P33533 whole entry): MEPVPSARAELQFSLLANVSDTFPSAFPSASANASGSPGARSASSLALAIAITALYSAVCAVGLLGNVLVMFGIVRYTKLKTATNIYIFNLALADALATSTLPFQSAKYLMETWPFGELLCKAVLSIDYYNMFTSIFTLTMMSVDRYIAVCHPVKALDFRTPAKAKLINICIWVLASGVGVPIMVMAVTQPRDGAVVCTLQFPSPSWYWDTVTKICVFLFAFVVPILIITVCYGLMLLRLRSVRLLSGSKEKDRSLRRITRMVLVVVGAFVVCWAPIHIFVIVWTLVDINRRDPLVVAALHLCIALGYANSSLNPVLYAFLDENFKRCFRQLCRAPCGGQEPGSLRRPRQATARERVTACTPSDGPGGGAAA

[4] = species on record: Rattus norvegicus; assay: Selectivity ratio of Ki for delta opioid receptor in Wistar rat brain membranes to Ki for mu opioid receptor in Wistar rat brain membranes; type: cell membranes; details: Membrane
[5] = target: T1, Mu-type opioid receptor; assay: Displacement of [3H]-DAMGO from mu opioid receptor in Wistar rat brain membranes after 45 mins by liquid scintillation counting analysis; type: cell membranes, Membrane
[6] = target: Mu-type opioid receptor (Cavia porcellus, UniProt P97266); assay: Agonist activity at mu opioid receptor in guinea pig ileum; type: tissue-based
Mu-type opioid receptor (Cavia porcellus, UniProt P97266), sequence (P97266 whole entry): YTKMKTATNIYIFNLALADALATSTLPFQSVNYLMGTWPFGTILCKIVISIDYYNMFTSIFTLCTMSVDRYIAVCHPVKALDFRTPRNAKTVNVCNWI
Summary of the method: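 Isolated guinea pig ileum (MOR) and mouse vas deferens (DOR) bioassays; Leu-enkephalin dose-response curve run as standard on each preparation, test IC50 values normalized to it.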

T1 sequence (P33535 whole entry): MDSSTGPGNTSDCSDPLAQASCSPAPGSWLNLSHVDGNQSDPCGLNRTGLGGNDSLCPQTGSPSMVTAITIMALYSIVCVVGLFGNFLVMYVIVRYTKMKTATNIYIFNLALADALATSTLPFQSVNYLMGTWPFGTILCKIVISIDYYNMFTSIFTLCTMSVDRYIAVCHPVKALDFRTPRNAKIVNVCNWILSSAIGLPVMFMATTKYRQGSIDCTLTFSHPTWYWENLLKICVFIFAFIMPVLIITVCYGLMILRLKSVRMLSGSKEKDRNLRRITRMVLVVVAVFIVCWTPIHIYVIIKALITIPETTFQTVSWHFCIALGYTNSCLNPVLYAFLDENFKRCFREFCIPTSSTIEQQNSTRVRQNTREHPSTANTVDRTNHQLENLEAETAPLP

Row | Compound | EC50 ([1]; read-out: pEC50 (converted)) [nM] | EC50 ([1]; read-out: EC50) [nM] | Ki [2] [nM] | IC50 [3] [nM] | Ki [3] [nM] | Ratio Ki [4] | IC50 [5] [nM] | Ki [5] [nM] | IC50 [6] [nM]
1 | CN/C1=N/C[C@@H](C(N)=O)NC(=O)[C@H](Cc2ccccc2)NC(=O)CNC(=O)[C@H](NC(=O)[C@@H](N)Cc2ccc(O)cc2)CN1 (stereo in doubt; 10a) | 282 |  |  |  |  |  |  |  | 
2 | CC(C)C[C@@H]1NC(=O)[C@H](Cc2ccccc2)NC(=O)CNC(=O)[C@H](NC(=O)[C@@H](N)Cc2ccc(O)cc2)CCCN/C(N)=N\CCC[C@@H](C(N)=O)NC1=O |  | 3010 | > 500 | 145 | 108 | 5.9 | 25.1 | 18.4 | 
3 | CS/C1=N/CCC[C@@H](C(N)=O)NC(=O)[C@H](CC(C)C)NC(=O)[C@H](Cc2ccccc2)NC(=O)CNC(=O)[C@H](NC(=O)[C@@H](N)Cc2ccc(O)cc2)CCCN1 | 661 | 652 |  | 251 | 191 | 9.1 | 28.8 | 21 | 
4 | NC(=O)[C@@H]1C/N=C(/N2CCCC2)NC[C@@H](NC(=O)[C@@H](N)Cc2ccc(O)cc2)C(=O)NCC(=O)N[C@@H](Cc2ccccc2)C(=O)N1 (stereo in doubt; 13c) | 4790 |  | > 500 |  |  |  |  |  | 
5 | NC(=O)[C@@H]1CNC(=S)NC[C@@H](NC(=O)[C@@H](N)Cc2ccc(O)cc2)C(=O)NCC(=O)N[C@@H](Cc2ccccc2)C(=O)N1 (stereo in doubt; 7a) |  |  |  |  |  |  |  |  | 1.76
6 | NC(=O)[C@@H]1C/N=C(/N2CCCCC2)NC[C@@H](NC(=O)[C@@H](N)Cc2ccc(O)cc2)C(=O)NCC(=O)N[C@@H](Cc2ccccc2)C(=O)N1 (stereo in doubt; 14a) | 1450 |  |  |  |  |  |  |  | 398
7 | NC(=O)[C@@H]1C/N=C(/N2CCCCC2)NC[C@@H](NC(=O)[C@@H](N)Cc2ccc(O)cc2)C(=O)NCC(=O)N[C@@H](Cc2ccccc2)C(=O)N1 (stereo in doubt; 14c) | 7590 |  |  |  | 3500 |  |  |  | 
8 | CN/C1=N/C[C@@H](C(N)=O)NC(=O)[C@H](Cc2ccccc2)NC(=O)CNC(=O)[C@H](NC(=O)[C@@H](N)Cc2ccc(O)cc2)CN1 (stereo in doubt; 10b) | 1620 |  |  |  |  |  |  |  | 
9 | CC(C)C[C@@H]1NC(=O)[C@H](Cc2ccccc2)NC(=O)CNC(=O)[C@H](NC(=O)[C@@H](N)Cc2ccc(O)cc2)CCCN/C(N(C)C)=N\CCC[C@@H](C(N)=O)NC1=O | 1550 | 1520 | > 500 | 195 | 146 | 10.2 | 19.5 | 14.3 | 
10 | C/N=C1/NCCC[C@@H](C(N)=O)NC(=O)[C@H](CC(C)C)NC(=O)[C@H](Cc2ccccc2)NC(=O)CNC(=O)[C@H](NC(=O)[C@@H](N)Cc2ccc(O)cc2)CCCN1 |  | 1230 | > 300 | 245 | 185 | 10.3 | 24 | 17.9 | 
11 | CN(C)/C1=N/C[C@@H](C(N)=O)NC(=O)[C@H](Cc2ccccc2)NC(=O)CNC(=O)[C@H](NC(=O)[C@@H](N)Cc2ccc(O)cc2)CN1 |  | 1830 |  |  |  |  |  |  | 
12 | NC(=O)[C@@H]1C/N=C(/N2CCCCC2)NC[C@@H](NC(=O)[C@@H](N)Cc2ccc(O)cc2)C(=O)NCC(=O)N[C@@H](Cc2ccccc2)C(=O)N1 (stereo in doubt; 14b) | 4170 |  |  | 4900 |  |  |  |  | 
13 | CC(C)C[C@@H]1NC(=O)[C@H](Cc2ccccc2)NC(=O)CNC(=O)[C@H](NC(=O)[C@@H](N)Cc2ccc(O)cc2)CCCN/C(N2CCCC2)=N\CCC[C@@H](C(N)=O)NC1=O | 8130 | 8000 |  | 832 | 628 | 3.6 | 234 | 175 | 
14 | NC(=O)[C@@H]1C/N=C(/N2CCCC2)NC[C@@H](NC(=O)[C@@H](N)Cc2ccc(O)cc2)C(=O)NCC(=O)N[C@@H](Cc2ccccc2)C(=O)N1 (stereo in doubt; 13b) | 2820 |  | > 500 |  |  |  |  |  | 
15 | CC(C)C[C@@H]1NC(=O)[C@H](Cc2ccccc2)NC(=O)CNC(=O)[C@H](NC(=O)[C@@H](N)Cc2ccc(O)cc2)CCCNC(=S)NCCC[C@@H](C(N)=O)NC1=O | 603 | 589 |  | 97.7 | 75.7 | 8.3 | 12.3 | 9.1 | 
16 | NC(=O)[C@@H]1C/N=C(/N2CCCC2)NC[C@@H](NC(=O)[C@@H](N)Cc2ccc(O)cc2)C(=O)NCC(=O)N[C@@H](Cc2ccccc2)C(=O)N1 (stereo in doubt; 13a) | 1070 |  | > 500 |  |  |  |  |  | 
